Compound activity (PubChem BioAssay)
T cell HTS – T cell immune modulation candidate; response (vesicle binding), % at 7 µM; 2C CD8+ T cell-vesicle binding, flow cytometry; hits give low values; 330,000 compounds, 0.068% hits; AID 2052;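 active = response, share of CD8 T cells binding vesicles, and their 90th percentile fluorescence all below set limits, cut at about 80% in these data, passing the limit was not always enough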;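 also: values below 100% mean blocked vesicle binding to the CD8+ T cells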
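Read-out – percent CD8+ FL2 mean versus row control · System – murine 2C transgenic CD8+ T lymphocytes · Times – 1.5 h cell–vesicle binding at 37 °C, then 20 min icy labelling · Control set – naked vesicles low, QL9 vesicles with vehicle high · Detection – cytometric PE anti-B7-1 and Alexa647 anti-CD8 signals after 1% paraformaldehyde fixation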
UPR CHOP act – activators of apoptotic arm of unfolded protein response (CHOP). 330,000 compounds, 0.34% hits. CHO-CHOP luciferase reporter, UPR activation, luminescence; percent of tunicamycin response over DMSO baseline. activation, % at 10 µM;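 active = at 10 µM dose, activation of 40% or more, normalized to positive control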;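 also: 100% = tunicamycin at 10 µg/mL and 0% = DMSO alone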
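Assay system: CHO-CHOP cells, stable luciferase reporter of PERK-eIF2a-CHOP signalling / Buffer or medium: F12 plus 10% serum / Compound dosing: one dose, 10 µM in 0.5% DMSO / Times: 6 h compound treatment, 37 °C / Technique: luciferase luminescence / Read-out: % reporter activation, DMSO baseline versus tunicamycin full activation / Benchmarks: tunicamycin and DMSO controls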
Beta2AR agonist – human beta-2 adrenergic receptor agonism by FAP; Am2.2-beta2AR cells, FAP receptor internalization, flow cytometry; response, % (no concentration beside the values); 340,000 compounds, 0.43% hits;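 active = response above a set limit, near 3 SD of response in nonfluorescent compounds, cut at about 42% in these data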
Target sequence (P07550 whole entry, looked up): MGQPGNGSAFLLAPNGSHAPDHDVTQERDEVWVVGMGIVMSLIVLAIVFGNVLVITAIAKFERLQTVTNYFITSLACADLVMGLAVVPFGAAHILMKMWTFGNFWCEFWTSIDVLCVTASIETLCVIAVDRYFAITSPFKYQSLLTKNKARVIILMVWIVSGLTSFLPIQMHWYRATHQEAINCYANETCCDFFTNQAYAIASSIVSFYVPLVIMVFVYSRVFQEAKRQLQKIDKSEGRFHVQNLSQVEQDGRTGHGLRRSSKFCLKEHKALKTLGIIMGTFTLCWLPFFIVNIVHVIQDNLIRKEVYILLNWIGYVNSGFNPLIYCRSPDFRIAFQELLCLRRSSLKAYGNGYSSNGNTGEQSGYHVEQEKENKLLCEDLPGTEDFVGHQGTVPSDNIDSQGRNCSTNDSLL
UPR XBP1 act – activators of adaptive arm of unfolded protein response (XBP1) | 330,000 compounds, 0.33% hits | CHO-XBP1 luciferase reporter, IRE1-XBP1 UPR activation, luminescence; percent of tunicamycin response, DMSO as zero | activation, % at 20 µM;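 active = versus positive control, 20 µM dose yields 30% or more activation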;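 also: 100% = tunicamycin at 10 µg/mL and 0% = DMSO only wells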
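Material: CHO-XBP1 cells stably carrying IRE1-XBP1-driven luciferase reporter / Amount: 1000 cells per well / Compound: 20 µM, 1% DMSO / Times: 6 h treatment, 37 °C / Detection: luciferase luminescence / Measure: % activation of reporter signal versus tunicamycin and DMSO controls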
XBP1 UPR conf – adaptive UPR (XBP1) activation, confirmed; shares compounds with UPR XBP1 act; CHO-XBP1 IRE1-XBP1 luciferase reporter, luminescence; activation, % at 20 µM; 1,000 compounds, 63% hits; AID 485299;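 active = reporter signal at least 30% of the positive control's activation in two or more of four replicate wells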;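 also: plate controls were DMSO negative control for no effect and tunicamycin 10 µg/mL positive control for full effect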
B2AR ag CP1 – activates human beta-2 adrenergic receptor | percent response (surface receptor), % at 10 µM | 1,100 compounds, 25% hits | shares compounds with Beta2AR agonist | Am2.2-beta2AR cells, FAP surface receptor, flow cytometry; hits give low values;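 active = surface receptor percent response at or below 58%, roughly 3 SD from nonfluorescent compounds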
B2AR FAP counter – counter-screen for beta-2AR agonists: fluorescence in Am2.2 cells | shares compounds with Beta2AR agonist | calls only at 10 µM | 1,100 tested, under 10 active | FAP fluorogen flow cytometry, fluorescence counterscreen; hits give low values;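 active = percent response below a set limit in fluorescence channel 1 and below 50% in channel 8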
* hit, by the source's call; i = inactive; . = no result shown. In the library only some 1% were active in any assay of this set; here they are far more common.

SMILES	T cell HTS	UPR CHOP act	Beta2AR agonist	UPR XBP1 act	B2AR ag CP1	B2AR FAP counter	others
OC(CNCc1ccccc1)c1ccc(Cl)cc1 (configuration not stated)	.	.	-2	.	98	i
OC(c1cccc(Cl)c1)(c1cccc(Cl)c1)C1CN2CCC1CC2 (configuration not stated)	268	1	59*	3	90	i
CN1CC(C(=O)c2ccc(Cl)cc2)C(c2ccccc2F)C1 (configuration not stated)	245	-1	0	1	.	.
CN(C)c1ccc(C=C2C(=O)NC(=S)NC2=O)cc1	.	.	19	.	.	.
CN(C)c1ccc(/C=C/C=C2/C(=O)NC(=O)N(c3ccccc3)C2=O)cc1	.	.	-603	.	.	.
O=C(COc1ccc(Br)cc1)N1CCN(Cc2c[nH]c3ccccc23)CC1	249	23	14	12	.	.
COc1ccc(/C=N\N=C(N)N)cc1	256	0	-10	0	.	.
CCCCCCn1c(O)c(C=NC2CCCCC2N)c(=O)[nH]c1=O (configuration not stated)	339	-1	.	30*	.	.	XBP1 UPR conf=14
CN(C)c1ccc(/C=C/[N+](=O)[O-])cc1	452	18	36	59*	.	.	XBP1 UPR conf=33*
C=CCn1c(O)c(C(C)=NCCN2CCCCC2)c(=O)[nH]c1=O	494	-2	3	-1	.	.
O=P(OCC(F)(F)C(F)F)(N1CCCCC1)N1CCCCC1	360	-1	-1	-2	.	.
CNCCC(Oc1ccc(C(F)(F)F)cc1)c1ccccc1 (configuration not stated)	394	1	9	-7	109	i
CCc1ccc(N2C(=O)NC(=O)/C(=C\c3cccn3CCOc3ccc(C(C)C)cc3)C2=O)cc1	328	23	6	51*	.	.	XBP1 UPR conf=41*
O=C1OCCC1NC1=NCCC1 (configuration not stated)	517	0	3	0	.	.
COC(=O)C1=C(c2cccc(OCc3ccccc3)c2)C[C@@H]2CC[C@H]1N2C(=O)NCc1ccc(OC)c(OC)c1	296	-1	-4	-2	.	.
COC(=O)C1=C(c2cccc(OCc3ccccc3)c2)C[C@@H]2CC[C@H]1N2C(=O)NCc1cccc(F)c1	457	2	54*	-2	46*	i
